Test results reported in BindingDB's records for doi:10.1021/acs.jmedchem.0c01897 (University of Michigan, 2021).

Molecular target: Signal transducer and activator of transcription 3 (Homo sapiens, UniProt P40763)
Assay: Inhibition of IL-6 induced STAT3 transcriptional activity in human HEK293 cells expressing SIE-luc2P preincubated for overnight followed by IL-6 stimulation and measured after 24 hr by Bio-Glo luciferase reagent based microplate reader assay
In short: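 GloResponse SIE-luc2P HEK-293 cells were seeded at 10,000/well and incubated overnight. STAT3 was activated with IL6 (100 ng/ml) for 24 h, then compound was added for 24 h. Bio-Glo luciferase reagent was added and luminescence read after 5 min. IC50 from three independent experiments, mean ± SD.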

Chain of Signal transducer and activator of transcription 3 (P40763 whole entry): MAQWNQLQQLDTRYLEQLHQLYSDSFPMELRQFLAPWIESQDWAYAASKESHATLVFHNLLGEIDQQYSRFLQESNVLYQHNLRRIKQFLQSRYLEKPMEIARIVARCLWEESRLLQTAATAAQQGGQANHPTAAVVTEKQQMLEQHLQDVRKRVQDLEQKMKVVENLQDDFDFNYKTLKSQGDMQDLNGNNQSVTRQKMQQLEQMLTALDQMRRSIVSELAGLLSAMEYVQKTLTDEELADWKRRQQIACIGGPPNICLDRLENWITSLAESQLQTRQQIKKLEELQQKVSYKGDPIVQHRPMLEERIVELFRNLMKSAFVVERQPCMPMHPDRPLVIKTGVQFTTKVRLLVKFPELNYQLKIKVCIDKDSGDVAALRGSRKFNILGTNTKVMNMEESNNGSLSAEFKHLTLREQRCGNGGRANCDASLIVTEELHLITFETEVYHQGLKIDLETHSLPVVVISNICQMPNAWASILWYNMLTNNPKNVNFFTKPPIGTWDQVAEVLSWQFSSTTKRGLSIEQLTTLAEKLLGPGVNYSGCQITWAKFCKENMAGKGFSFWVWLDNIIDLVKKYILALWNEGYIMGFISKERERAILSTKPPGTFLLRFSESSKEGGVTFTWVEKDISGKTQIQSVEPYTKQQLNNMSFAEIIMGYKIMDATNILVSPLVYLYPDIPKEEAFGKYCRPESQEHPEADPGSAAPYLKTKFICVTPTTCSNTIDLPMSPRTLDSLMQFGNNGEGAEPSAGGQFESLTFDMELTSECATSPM

IC50 | SMILES
15.3 µM | O=C1CCC(N2C(=O)c3cccc(NCCNC(=O)c4cc5c(o4)C(=O)c4ccccc4C5=O)c3C2=O)C(=O)N1 (stereo not drawn)
4.6 µM | O=C1CCC(N2C(=O)c3cccc(NCCCCCNC(=O)c4cc5c(o4)C(=O)c4ccccc4C5=O)c3C2=O)C(=O)N1 (stereo not drawn)
2.6 µM | O=C1CCC(N2C(=O)c3cccc(NCCOCCOCCOCCNC(=O)c4cc5c(o4)C(=O)c4ccccc4C5=O)c3C2=O)C(=O)N1 (stereo not drawn)
4.2 µM | O=C1CCC(N2C(=O)c3cccc(C#CCCCNC(=O)c4cc5c(o4)C(=O)c4ccccc4C5=O)c3C2=O)C(=O)N1 (stereo not drawn)
5.7 µM | O=C1CCC(N2C(=O)c3cccc(OCCCCNC(=O)c4cc5c(o4)C(=O)c4ccccc4C5=O)c3C2=O)C(=O)N1 (stereo not drawn)

Further lines, the molecule ahead of its results:

SMILES | IC50
O=C1CCC(N2C(=O)c3cccc(NCCOCCOCCOCCOCCNC(=O)c4cc5c(o4)C(=O)c4ccccc4C5=O)c3C2=O)C(=O)N1 (stereo not drawn) | 2.7 µM
O=C1CCC(N2C(=O)c3cccc(NCCOCCOCCOCCOCCOCCOCCNC(=O)c4cc5c(o4)C(=O)c4ccccc4C5=O)c3C2=O)C(=O)N1 (stereo not drawn) | 2.5 µM
O=C1CCC(N2C(=O)c3cccc(NCCCCCC4CCN(CCNC(=O)c5cc6c(o5)C(=O)c5ccccc5C6=O)CC4)c3C2=O)C(=O)N1 (stereo not drawn) | 0.9 µM
O=C1CCC(N2Cc3c(NCCOCCOCCNC(=O)c4cc5c(o4)C(=O)c4ccccc4C5=O)cccc3C2=O)C(=O)N1 (stereo not drawn) | 10.9 µM
CN1C(=O)CCC(N2C(=O)c3cccc(NCCCCCC4CCN(CCNC(=O)c5cc6c(o5)C(=O)c5ccccc5C6=O)CC4)c3C2=O)C1=O (stereo not drawn) | 1.7 µM
Cc1ncsc1-c1ccc(CNC(=O)[C@@H]2C[C@@H](O)CN2C(=O)[C@@H](NC(=O)COCCOCCNC(=O)c2cc3c(o2)C(=O)c2ccccc2C3=O)C(C)(C)C)cc1 | 11.4 µM
Cc1ncsc1-c1ccc(CNC(=O)[C@@H]2C[C@@H](O)CN2C(=O)[C@@H](NC(=O)COCCNC(=O)c2cc3c(o2)C(=O)c2ccccc2C3=O)C(C)(C)C)cc1 | > 30 µM
O=C1CCC(N2C(=O)c3ccc(NCCOCCOCCNC(=O)c4cc5c(o4)C(=O)c4ccccc4C5=O)cc3C2=O)C(=O)N1 (stereo not drawn) | 3.4 µM
